# Tests used:
# human 5-HT2b receptor = human 5-HT2b receptor (Homo sapiens, UniProt P41595); assay: 5-HT2bR competitive radioligand binding, [125I]
# [1] = test system: neurology patients / AD patients; settings: ref 1-8 of Supporting Data; cited from earlier work
# h5-HT2b and m5-HT2b = assay: Gq activation and β-arrestin-1 recruitment, statements covering both species; format: cell-based, human and mouse; settings: absence of an activator
# Procedure, shortened: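 Human and mouse 5-HT2b receptors were tested in cells. Serotonin-driven Gq activation and β-arrestin-1 recruitment were read across increasing test compound concentrations. The same read-outs were taken with vehicle and no activator to capture basal (inverse agonist) activity. Data are mean ± SEM of three to four independent experiments, each in duplicate or triplicate. EC50 and Emax were derived.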
# Chain of human 5-HT2b receptor (P41595 whole entry): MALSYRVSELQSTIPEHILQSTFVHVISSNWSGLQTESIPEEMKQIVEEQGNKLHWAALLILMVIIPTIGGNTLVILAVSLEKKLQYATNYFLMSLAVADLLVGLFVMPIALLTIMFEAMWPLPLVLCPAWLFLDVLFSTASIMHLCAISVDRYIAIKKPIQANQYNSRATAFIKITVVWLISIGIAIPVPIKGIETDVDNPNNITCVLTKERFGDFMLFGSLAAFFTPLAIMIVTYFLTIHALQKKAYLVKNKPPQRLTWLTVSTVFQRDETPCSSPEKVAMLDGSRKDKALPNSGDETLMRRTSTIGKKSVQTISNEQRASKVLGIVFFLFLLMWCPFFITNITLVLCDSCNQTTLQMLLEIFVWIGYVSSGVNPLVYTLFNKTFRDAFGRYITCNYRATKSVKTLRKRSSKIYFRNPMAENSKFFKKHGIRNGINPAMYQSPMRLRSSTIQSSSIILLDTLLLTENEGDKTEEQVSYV
Compound,IC50 (human 5-HT2b receptor) [µM],"Risk for cardiotoxicity, drowsiness, or weight gain [1]",Basal (constitutive) 5-HT2bR activity (h5-HT2b and m5-HT2b)
Cc1cc(-c2ccccc2)nnc1NCCN1CCOCC1 [minaprine],0.863 ± 0.008,low risk,–
Cc1nc2n(c(=O)c1CCN1CCC(c3noc4cc(F)ccc34)CC1)CCCC2 [risperidone],–,–,inhibited basal 5‐HT2bR

# From paper PMC11947739 (Alzheimer's & Dementia : Translational Research & Clinical …, 2025)
